Results reported in ChEMBL document CHEMBL1136882, “Mechanism-based inhibitors of serine proteases with high selectivity through optimization of S' subsite binding” (Bioorg Med Chem, 2009).
Activity calls are given as the source filed them. The calls are words filed in the database; no cut-off is given here.

Legend:
[1] = molecular target: T1, Myeloblastin (Homo sapiens) (UniProt P24158); test: Inhibition of human PR3 at inhibitor to enzyme ratio of 500 after 30 mins
T1 sequence (whole entry): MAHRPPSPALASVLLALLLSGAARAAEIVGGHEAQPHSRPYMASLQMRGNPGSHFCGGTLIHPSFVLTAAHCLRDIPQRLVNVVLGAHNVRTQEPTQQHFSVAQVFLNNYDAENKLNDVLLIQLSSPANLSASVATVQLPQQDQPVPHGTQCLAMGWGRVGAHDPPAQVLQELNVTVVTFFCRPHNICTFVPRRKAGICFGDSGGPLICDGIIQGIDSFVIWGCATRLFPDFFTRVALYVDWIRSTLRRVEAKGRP
In short: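 PR3 (34.5 nM final, from 0.1 M phosphate pH 6.50 stock) preincubated 30 min with inhibitor at [I]/[E] 500 (8.62 μM final). Buffer 0.1 M HEPES/0.5 M NaCl pH 7.25 with DMSO and DTNB. Substrate Boc-Ala-Ala-NVa-SBzl; absorbance read at 410 nm for 2 min. % remaining activity = (v/v0)×100 against a DMSO-only run; duplicate or triplicate.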

[2] = molecular target: T2, Neutrophil elastase (Homo sapiens) (UniProt P08246); test: Inhibition of human neutrophil elastase assessed as ratio of observed rate constant to drug concentration by incubation method; design: unit not given here
T2 sequence (whole entry): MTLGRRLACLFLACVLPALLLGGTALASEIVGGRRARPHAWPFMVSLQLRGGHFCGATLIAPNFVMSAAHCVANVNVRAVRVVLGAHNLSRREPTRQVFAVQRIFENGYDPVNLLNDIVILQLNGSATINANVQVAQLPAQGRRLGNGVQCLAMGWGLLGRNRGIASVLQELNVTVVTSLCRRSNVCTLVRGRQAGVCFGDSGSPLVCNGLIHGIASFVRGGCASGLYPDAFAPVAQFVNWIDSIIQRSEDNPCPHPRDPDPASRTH
In short: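 HNE incubated with excess inhibitor in 0.1 M HEPES/0.5 M NaCl pH 7.25 with DMSO in a constant-temperature bath (stocks: 70 μM enzyme, 3.5 mM inhibitor). Aliquots taken over time and assayed with MeOSuc-AAPV-pNA, read at 410 nm for 60 s. kobs taken from ln([E]t/[E]0) = −kobs·t; reported as kobs/[I].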

[3] = molecular target: T2, Neutrophil elastase (Homo sapiens); test: Inhibition of human neutrophil elastase at inhibitor to enzyme ratio of 500 after 30 mins
In short: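 HNE treated with inhibitor for 30 min at [I]/[E] ratio 500. Residual activity then measured with MeOSuc-AAPV-pNA in 0.1 M HEPES/0.5 M NaCl pH 7.25, reading absorbance at 410 nm.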

[4] = molecular target: T2, Neutrophil elastase (Homo sapiens); test: Inhibition of human neutrophil elastase assessed as ratio of kinact to Ki by progressive curve method
In short: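 Progress curves run with 10 nM HNE and 105 μM MeOSuc-AAPV-pNA in 0.1 M HEPES/0.5 M NaCl pH 7.25, 2.5% DMSO, over several [I]/[E] ratios. p-Nitroaniline release followed continuously at 410 nm. kobs obtained by nonlinear fit of A vs t; kobs/[I] corrected for substrate concentration to give kinact/KI. Duplicate determinations.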

[5] = molecular target: T2, Neutrophil elastase (Homo sapiens); test: Irreversible inhibition of human neutrophil elastase at 37 uM; conditions: TDE = time-dependent effect
In short: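 Inhibitor (37 μM) incubated with HNE (700 nM) in 0.1 M HEPES/0.5 M NaCl pH 7.25, 1% DMSO. Aliquots taken over time and assayed with MeOSuc-AAPV-pNA at 410 nm. Results plotted as percent remaining activity versus time.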

| SMILES | inhibition [1] | Ratio [2] | inhibition [3] | Ratio [4] | Activity [5] |
| --- | --- | --- | --- | --- | --- |
| CCC[C@H]1C(=O)N(C(CCC(=O)OC)Sc2ccc(NC(=O)OC(C)(C)C)cc2)S(=O)(=O)N1C (stereo partly drawn) | inactive | 170 | Active |  |  |
| CCC[C@H]1C(=O)N(C(CCC(=O)OC)Sc2ccc(NC(=O)CCC(=O)O)cc2)S(=O)(=O)N1C (stereo partly drawn) | inactive | 300 | Active |  |  |
| CCC[C@H]1C(=O)N(C(CCC(=O)OC)Sc2ccc(NC(=O)NCCc3ccccc3)cc2)S(=O)(=O)N1C (stereo partly drawn) | inactive | 150 | Active |  |  |
| CCC[C@H]1C(=O)N(C(CCC(=O)OC)Sc2ccc(OC)cc2)S(=O)(=O)N1C (stereo partly drawn) | inactive | 70 | Active |  |  |
| COC(=O)CCC(Sc1ccc(Cl)cc1)N1C(=O)[C@H](CC(C)C)N(C)S1(=O)=O (stereo partly drawn) | inactive |  | Active | 4580 | tde |
| CCC[C@H]1C(=O)N(C(CCC(=O)OC)Sc2ccc(NC(=O)c3ccccc3C(=O)O)cc2)S(=O)(=O)N1C (stereo partly drawn) | inactive | 260 | Active |  |  |

The remaining lines, values ahead:

| inhibition [1] | Ratio [2] | inhibition [3] | Ratio [4] | Activity [5] | SMILES |
| --- | --- | --- | --- | --- | --- |
| inactive | 20 | Active |  |  | CCC[C@H]1C(=O)N(C(CCC(=O)OC)Sc2ccc(Cl)cc2)S(=O)(=O)N1C (stereo partly drawn) |
| inactive | 110 | Active |  |  | CCC[C@H]1C(=O)N(C(CCC(=O)OC)Sc2ccc(N)cc2)S(=O)(=O)N1C (stereo partly drawn) |
| inactive | 320 | Active |  |  | CCC[C@H]1C(=O)N(C(CCC(=O)OC)Sc2ccc(F)cc2)S(=O)(=O)N1C (stereo partly drawn) |
